Data set [1] is described as follows: Therapeutic index, ratio of HC10 for human erythrocyte cells to MIC for multidrug resistant bacterial strains. The conditions noted are these: read-out: TI. In a few lines:
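TI = hemolytic activity divided by median of MIC values. Hemolysis: washed fresh human RBCs (1% v/v in TBS, pH 7.2) with 2-fold oligomer dilutions (1–128 μM), 37 °C, 1 h; supernatant OD 405 nm; melittin 400 μg/mL = 100%, TBS = 0%. HA = concentration giving ≥10% lysis. MICs by broth microdilution, 35 °C, 16–20 h.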

In another data set the test system is HeLa. Description: Cytotoxicity against human HeLa cells assessed as growth inhibition after 1 hr. The format is cell-based. In short, it runs like this: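 HeLa cells seeded at 9000 per well, cultured 24 h; at 80−100% confluency washed with HBSS and exposed 1 h (37 °C, 50 rpm) to 2-fold serial dilutions in EMEM. After washing, MTS/PMS (240/2.4 μg/mL) in HBSS added for 1.5 h; formazan read at 492 nm. 0.2% SDS = 0%, EMEM alone = 100%. Test range 1−128 or 8−1024 μM; IC50 reported.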

Data set [2] can be described thus: Hemolytic activity against human RBCs after 1 hr by spectrophotometry. The conditions noted are these: erythrocyte. The format is ADME, cell-based. In short, it runs like this:
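Freshly drawn human erythrocytes washed in TBS (pH 7.2, 10 mM Tris, 150 mM NaCl), 1% v/v suspension mixed with 2-fold serial dilutions (1−128 μM) in water; 1 h at 37 °C. After pelleting, supernatant diluted 1:1 with water and hemoglobin read at OD 405 nm. Melittin (400 μg/mL) = 100%, TBS = 0%. Value is the lowest concentration giving ≥10% lysis.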

Another data set deals with Staphylococcus aureus. Description: Antibacterial activity against methicillin-resistant Staphylococcus aureus isolate after 16 to 20 hrs by broth microdilution assay. The format is functional.
Data set [3] relates to Klebsiella pneumoniae. The data set can be described thus: Antibacterial activity against multidrug resistant NDM-1 producing Klebsiella pneumoniae isolate after 16 to 20 hrs by broth microdilution assay. The format is functional. For orientation: Dilution methods test growth across graded concentrations, often in twofold steps.
Data set [4] concerns Klebsiella pneumoniae. Description: Antibacterial activity against multidrug resistant KPC producing Klebsiella pneumoniae isolate after 16 to 20 hrs by broth microdilution assay. The format is functional.
For data set [5], the system named is Escherichia coli. Description: Antibacterial activity against multidrug resistant Amp-C producing Escherichia coli isolate after 16 to 20 hrs by broth microdilution assay. The format is functional.
Data set [6] deals with Escherichia coli. Description: Antibacterial activity against multidrug resistant NDM-1 producing Escherichia coli isolate after 16 to 20 hrs by broth microdilution assay. The format is functional.
Data set [7] deals with Escherichia coli. Description: Antibacterial activity against multidrug resistant ESBL producing Escherichia coli isolate after 16 to 20 hrs by broth microdilution assay. The format is functional.
Data set [8] deals with Escherichia coli. Description: Antibacterial activity against Escherichia coli ATCC 25922 after 16 to 20 hrs by broth microdilution assay. The format is functional.
Data set [9] is described as follows: Proteolytic stability of compound in presence of Pronase by reverse phase HPLC analysis. The format is ADME. In short, it runs like this: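 Oligomer (2 mg/mL solution, 250 μL) incubated with Pronase (1.0 mg/mL solution, 50 μL) in 10 mM Tris pH 7.5 (1.2 mL); enzyme activity first confirmed on Nα-benzoyl arginine. Degradation followed by analytical reverse-phase HPLC (10−60% B) at 6, 12, 18 and 50 h; degradation product identified by HRMS.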

Structures are written as SMILES. Values after ≈ are worked out from the molar mass of the structure shown. Some results are limits rather than exact numbers.

One may read the IC50 as the midpoint of a concentration-inhibition curve. For orientation: MIC means the smallest concentration in the dilution series that meets the test's criterion for growth inhibition. A high value points to a need for much substance. Regarding `CC(=O)N[C@@H](CCCCN)CC(=O)N[C@H](CC(=O)N[C@@H](CCCCN)CC(=O)N[C@H](CC(=O)N[C@@H](CCCCN)CC(=O)N[C@H](CC(=O)N[C@@H](CCCCN)CC(=O)N[C@H](CC(=O)N[C@@H](CCCCN)CC(=O)N[C@H](CC(=O)N[C@@H](CCCCN)CC(=O)N[C@H](CC(=O)N[C@@H](CCCCN)CC(=O)N[C@H](CC(=O)N[C@@H](CCCCN)CC(=O)N[C@H](CC(N)=O)Cc1ccccc1)Cc1ccccc1)Cc1ccccc1)Cc1ccccc1)Cc1ccccc1)Cc1ccccc1)Cc1ccccc1)Cc1ccccc1`, the selectivity ratio in data set [1] stood at 4. For the same compound, the IC50 in the data set on HeLa stood at 31 µM. Also, the HC10 in [2] is 128 µM. In addition, the minimal inhibitory concentration (MIC) against Staphylococcus aureus was determined as 16 µM (≈ 39.8 µg/mL); with Klebsiella pneumoniae [3] it was 32 µM (≈ 79.6 µg/mL); with Klebsiella pneumoniae [4], 32 µM (≈ 79.6 µg/mL); in the data set on Escherichia coli [5], 32 µM (≈ 79.6 µg/mL); in the data set on Escherichia coli [6] it was 32 µM (≈ 79.6 µg/mL); with Escherichia coli [7] it was 32 µM (≈ 79.6 µg/mL). The lowest concentration to inhibit growth in the data set on Escherichia coli [8] (MIC) was 16 µM (≈ 39.8 µg/mL). The Stability entry in data set [9] was “Stable”.

Turning to `CC(=O)N(CCCCN)CCC(=O)N(CCC(=O)N(CCCCN)CCC(=O)N(CCC(=O)N(CCCCN)CCC(=O)N(CCC(=O)N(CCCCN)CCC(=O)N(CCC(=O)N(CCCCN)CCC(=O)N(CCC(=O)N(CCCCN)CCC(=O)N(CCC(=O)N(CCCCN)CCC(=O)N(CCC(=O)N(CCCCN)CCC(=O)N(CCC(N)=O)Cc1ccccc1)Cc1ccccc1)Cc1ccccc1)Cc1ccccc1)Cc1ccccc1)Cc1ccccc1)Cc1ccccc1)Cc1ccccc1`, the selectivity ratio in data set [1] was above 10. Also, in the data set with HeLa, the IC50 was 169 µM. In data set [2], this compound showed an HC10 above 128 µM. Besides, the MIC amounted to 256 µM (≈ 636 µg/mL) with Staphylococcus aureus; 256 µM (≈ 636 µg/mL) with Klebsiella pneumoniae [3]; 256 µM (≈ 636 µg/mL) against Klebsiella pneumoniae [4]; 16 µM (≈ 39.8 µg/mL) in the data set on Escherichia coli [5]; 4 µM (≈ 9.95 µg/mL) in the data set on Escherichia coli [6]; 8 µM (≈ 19.9 µg/mL) against Escherichia coli [7]. In the data set on Escherichia coli [8], this compound displayed an MIC of 16 µM (≈ 39.8 µg/mL). In addition, in [9], the Stability entry was “Stable”.

Consider `CC(=O)N[C@@H](CCCCN)C(=O)N[C@H](CC(=O)N[C@@H](CCCCN)C(=O)N[C@H](CC(=O)N[C@@H](CCCCN)C(=O)N[C@H](CC(=O)N[C@@H](CCCCN)C(=O)N[C@H](CC(=O)N[C@@H](CCCCN)C(=O)N[C@H](CC(=O)N[C@@H](CCCCN)C(=O)N[C@H](CC(=O)N[C@@H](CCCCN)C(=O)N[C@H](CC(=O)N[C@@H](CCCCN)C(=O)N[C@H](CC(N)=O)Cc1ccccc1)Cc1ccccc1)Cc1ccccc1)Cc1ccccc1)Cc1ccccc1)Cc1ccccc1)Cc1ccccc1)Cc1ccccc1`, for which the selectivity ratio in data set [1] is 1. In addition, in the data set with HeLa, the IC50 was 31.1 µM. The compound further had an HC10 in data set [2] of 64 µM. Moreover, the MIC against Staphylococcus aureus is 32 µM (≈ 76 µg/mL); in the data set with Klebsiella pneumoniae [3], 128 µM (≈ 304 µg/mL); in the data set with Klebsiella pneumoniae [4] it was 128 µM (≈ 304 µg/mL); with Escherichia coli [5], 32 µM (≈ 76 µg/mL); against Escherichia coli [6], 64 µM (≈ 152 µg/mL); against Escherichia coli [7] it was 32 µM (≈ 76 µg/mL). In addition, the MIC in the data set on Escherichia coli [8] is 64 µM (≈ 152 µg/mL). The Stability entry in [9] was “Stable”.

For `CC(=O)N[C@@H](CCCCN)CC(=O)N[C@@H](Cc1ccccc1)C(=O)N[C@@H](CCCCN)CC(=O)N[C@@H](Cc1ccccc1)C(=O)N[C@@H](CCCCN)CC(=O)N[C@@H](Cc1ccccc1)C(=O)N[C@@H](CCCCN)CC(=O)N[C@@H](Cc1ccccc1)C(=O)N[C@@H](CCCCN)CC(=O)N[C@@H](Cc1ccccc1)C(=O)N[C@@H](CCCCN)CC(=O)N[C@@H](Cc1ccccc1)C(=O)N[C@@H](CCCCN)CC(=O)N[C@@H](Cc1ccccc1)C(=O)N[C@@H](CCCCN)CC(=O)N[C@@H](Cc1ccccc1)C(N)=O`, in data set [1], the selectivity ratio was 8. Moreover, the IC50 with HeLa was 133 µM. The compound also had an HC10 in data set [2] of 64 µM. Moreover, the MIC was determined as 256 µM (≈ 608 µg/mL) against Staphylococcus aureus; 256 µM (≈ 608 µg/mL) against Klebsiella pneumoniae [3]; 128 µM (≈ 304 µg/mL) in the data set with Klebsiella pneumoniae [4]; 16 µM (≈ 38 µg/mL) against Escherichia coli [5]; 4 µM (≈ 9.5 µg/mL) in the data set with Escherichia coli [6]; 8 µM (≈ 19 µg/mL) against Escherichia coli [7]. In the data set on Escherichia coli [8], this compound registered an MIC of 8 µM (≈ 19 µg/mL). Besides, the Stability result in [9] is “Stable”.

These data come from ChEMBL document CHEMBL2169776, “Antimicrobial activity of peptidomimetics against multidrug-resistant Escherichia coli: a comparative study of different backbones” (J Med Chem, 2012).
